For eleven molecules, Activity results are on record in ChEMBL document CHEMBL3580615, “Isolation and Characterization of Dammarane-Type Saponins from Gynostemma pentaphyllum and Their Inhibitory Effects on IL-6-Induced STAT3 Activation” (J Nat Prod, 2015).

The data set can be described thus: Cytotoxicity against human Hep3B cells after 48 hrs by MTT assay. Particulars: hep 3b2, 48 h. Type of data set: cell-based. Put shortly: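 Hep3B cells plated and grown 24 h in 96-well plates, then switched to serum-free medium. Samples added at indicated concentrations for 48 h. Viability read by MTT assay.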
Turning to `CC(C)/C=C/C[C@](C)(O[C@@H]1O[C@H](CO[C@@H]2O[C@@H](C)[C@H](O)[C@@H](O)[C@H]2O)[C@@H](O)[C@H](O)[C@H]1O)[C@H]1CC[C@]2(C)[C@@H]1[C@H](O)C[C@@H]1[C@@]3(C)C[C@@H](O)[C@H](O[C@@H]4O[C@H](CO)[C@@H](O)[C@H](O)[C@H]4O)C(C)(C)[C@@H]3CC[C@]12C`, the Activity result is recorded as “Non-toxic”.

Take `CC(C)/C=C/C[C@](C)(O[C@@H]1O[C@H](CO[C@@H]2O[C@@H](C)[C@H](O)[C@@H](O)[C@H]2O)[C@@H](O)[C@H](O)[C@H]1O)[C@H]1CC[C@]2(C)[C@@H]1[C@H](O)C[C@@H]1[C@@]3(C)CC[C@H](O[C@@H]4O[C@H](CO)[C@@H](O)[C@H](O)[C@H]4O[C@@H]4O[C@H](CO)[C@@H](O)[C@H](O)[C@H]4O)C(C)(C)[C@@H]3CC[C@]12C`: the Activity entry is “Non-toxic”.

Turning to `CC(C)(/C=C/C[C@](C)(O[C@@H]1O[C@H](CO[C@@H]2O[C@H](CO)[C@@H](O)[C@H](O)[C@H]2O)[C@@H](O)[C@H](O)[C@H]1O)[C@H]1CC[C@]2(C)[C@@H]1[C@H](O)C[C@@H]1[C@@]3(C)C[C@@H](O)[C@H](O)C(C)(C)[C@@H]3CC[C@]12C)OO`, the Activity entry is recorded as “Non-toxic”.

Turning to `C[C@@H]1O[C@@H](OC[C@H]2O[C@@H](O[C@@](C)(C/C=C/C(C)(C)O)[C@H]3CC[C@]4(C)[C@@H]3[C@H](O)C[C@@H]3[C@@]5(C)C[C@@H](O)[C@H](O[C@@H]6O[C@H](CO)[C@@H](O)[C@H](O)[C@H]6O)C(C)(C)[C@@H]5CC[C@]34C)[C@H](O)[C@@H](O)[C@@H]2O)[C@H](O)[C@H](O)[C@H]1O`, the Activity entry is reported as “Non-toxic”.

With `C=C(C)C(=O)CC[C@](C)(O[C@@H]1O[C@H](CO[C@@H]2O[C@@H](C)[C@H](O)[C@@H](O)[C@H]2O)[C@@H](O)[C@H](O)[C@H]1O)[C@H]1CC[C@]2(C)[C@@H]1[C@H](O)C[C@@H]1[C@@]3(C)C[C@@H](O)[C@H](O[C@@H]4O[C@H](CO)[C@@H](O)[C@H](O)[C@H]4O[C@@H]4O[C@H](CO)[C@@H](O)[C@H](O)[C@H]4O)C(C)(C)[C@@H]3CC[C@]12C`, the Activity result is listed as “Non-toxic”.

Consider `C=C(C)C(=O)CC[C@](C)(O[C@@H]1O[C@H](CO[C@@H]2O[C@@H](C)[C@H](O)[C@@H](O)[C@H]2O)[C@@H](O)[C@H](O)[C@H]1O)[C@H]1CC[C@]2(C)[C@@H]1[C@H](O)C[C@@H]1[C@@]3(C)C[C@@H](O)[C@H](O)C(C)(C)[C@@H]3CC[C@]12C`, for which the Activity entry is recorded as “Non-toxic”.

`CC(C)(/C=C/C[C@](C)(O[C@@H]1O[C@H](CO)[C@@H](O)[C@H](O)[C@H]1O)[C@H]1CC[C@]2(C)[C@@H]1[C@H](O)C[C@@H]1[C@@]3(C)C[C@@H](O)[C@H](O[C@@H]4O[C@H](CO)[C@@H](O)[C@H](O)[C@H]4O[C@@H]4O[C@H](CO)[C@@H](O)[C@H](O)[C@H]4O)C(C)(C)[C@@H]3CC[C@]12C)OO`: the Activity result is given as “Non-toxic”.

Take `CC(C)/C=C/C[C@](C)(O[C@@H]1O[C@H](CO[C@@H]2O[C@@H](C)[C@H](O)[C@@H](O)[C@H]2O)[C@@H](O)[C@H](O)[C@H]1O)[C@H]1CC[C@]2(C)[C@@H]1[C@H](O)C[C@@H]1[C@@]3(C)C[C@@H](O)[C@H](O[C@@H]4O[C@H](CO)[C@@H](O)[C@H](O)[C@H]4O[C@@H]4O[C@H](CO)[C@@H](O)[C@H](O)[C@H]4O)C(C)(C)[C@@H]3CC[C@]12C`: the Activity result is listed as “Non-toxic”.

For the molecule `C=C(C)C(=O)CC[C@](C)(O[C@@H]1O[C@H](CO[C@@H]2O[C@H](CO)[C@@H](O)[C@H](O)[C@H]2O)[C@@H](O)[C@H](O)[C@H]1O)[C@H]1CC[C@]2(C)[C@@H]1[C@H](O)C[C@@H]1[C@@]3(C)C[C@@H](O)[C@H](O)C(C)(C)[C@@H]3CC[C@]12C`, the Activity result is given as “Non-toxic”.

On to `C[C@@H]1O[C@@H](OC[C@H]2O[C@@H](O[C@@](C)(C/C=C/C(C)(C)OO)[C@H]3CC[C@]4(C)[C@@H]3[C@H](O)C[C@@H]3[C@@]5(C)C[C@@H](O)[C@H](O[C@@H]6O[C@H](CO)[C@@H](O)[C@H](O)[C@H]6O[C@@H]6O[C@H](CO)[C@@H](O)[C@H](O)[C@H]6O)C(C)(C)[C@@H]5CC[C@]34C)[C@H](O)[C@@H](O)[C@@H]2O)[C@H](O)[C@H](O)[C@H]1O`, for which the Activity result is “Non-toxic”.

In the case of `CC(C)/C=C/C[C@](C)(O[C@@H]1O[C@H](CO[C@@H]2O[C@@H](C)[C@H](O)[C@@H](O)[C@H]2O)[C@@H](O)[C@H](O)[C@H]1O)[C@H]1CC[C@]2(C)[C@@H]1[C@H](O)C[C@@H]1[C@@]3(C)C[C@@H](O)[C@H](O)C(C)(C)[C@@H]3CC[C@]12C`, the Activity entry is “Non-toxic”.
